Tests used:
[1] = Inhibition of PDE4
[2] = Chemical stability in phosphate buffer of pH 7.4 assessed as change in ester; assay type: physicochemical; details: read-out: Activity
Method in brief: (§1)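 Compounds at 5 µM final in female CD-1 mouse plasma (K2EDTA) or PBS pH 7.4, 37 °C with mild shaking for 1 h. A time-0 plate was held on ice. Reactions were quenched with internal standard in acetonitrile or methanol, then centrifuged, and the supernatant was analysed by LC/MS/MS for loss of ester and appearance of the corresponding acid. Triplicates, values are means.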

Plasma [3] = assay: Metabolic stability in CD1 mouse plasma assessed as change in formation of acid; assay type: ADME, cell-free; method in brief: as §1
[4] = Chemical stability in phosphate buffer of pH 7.4 assessed as formation of acid; assay type: physicochemical; method in brief: as §1
Plasma [5] = assay: Metabolic stability in CD1 mouse plasma assessed as change in ester; assay type: ADME, cell-free; method in brief: as §1
Mus musculus [6] = assay: Antiinflammatory activity in mouse assessed as inhibition of phorbol ester-induced ear edema at 3 mg/ear; assay type: functional
Mus musculus [7] = assay: Antiinflammatory activity in mouse assessed as inhibition of phorbol ester-induced ear edema at 1 mg/ear; assay type: functional
THP-1 [8] = assay: Antiinflammatory activity in human THP1 cells assessed as inhibition of TNFalpha release; assay type: functional, cell-based
THP-1 [9] = assay: Antiinflammatory activity in human THP1 cells assessed as inhibition of IL10 release; assay type: functional, cell-based
[10] = Inhibition of PDE4 at 10 uM
THP-1 [11] = assay: Antiinflammatory activity in human THP1 cells assessed as inhibition of IL5 release; assay type: functional, cell-based
THP-1 [12] = assay: Antiinflammatory activity in human THP1 cells assessed as inhibition of IL2 release; assay type: functional, cell-based
THP-1 [13] = assay: Antiinflammatory activity in human THP1 cells assessed as inhibition of IFN-gamma release; assay type: functional, cell-based
[14] = Cmax in CD1 mouse at 100 mg/kg, po; assay type: ADME, organism-based; design: dose 100 mg/kg, route oral; details: in vivo
Method in brief: (§2)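 Non-fasted CD-1 mice (n = 3 per group) received a single 100 mg/kg dose sc or po as a suspension in 1% carboxymethylcellulose. Plasma ester and its acid metabolite were followed over 6 h. Parameters came from a non-compartmental model, with bioavailability referenced to iv set at 100%.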

[15] = Oral bioavailability in CD1 mouse at 100 mg/kg; assay type: ADME, organism-based; details: in vivo; method in brief: as §2
[16] = Tmax in CD1 mouse at 100 mg/kg, po; assay type: ADME, organism-based; design: dose 100 mg/kg, route oral; details: in vivo; method in brief: as §2
[17] = Bioavailability in CD1 mouse at 100 mg/kg, sc; assay type: ADME, organism-based; details: in vivo; method in brief: as §2
Mus musculus [18] = assay: Bioavailability in CD1 mouse at 25 mg/kg, iv; assay type: ADME, organism-based; details: in vivo
Method in brief: (§3)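 A single 25 mg/kg iv dose in 1-methyl-2-pyrrolidone/propylene glycol/PEG-400 (10:40:50, v/v/v) was given to non-fasted CD-1 mice, n = 3. Plasma ester and acid were measured over 6 h. Non-compartmental analysis gave the PK parameters, and iv bioavailability was taken as 100%.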

[19] = Tmax in CD1 mouse at 100 mg/kg, sc; assay type: ADME, organism-based; design: dose 100 mg/kg, route subcutaneous; details: in vivo; method in brief: as §2
[20] = AUC in CD1 mouse at 100 mg/kg, sc; assay type: ADME, organism-based; design: dose 100 mg/kg, route subcutaneous; details: plasma; method in brief: as §2
[21] = Half life in CD1 mouse at 25 mg/kg, iv; assay type: ADME, organism-based; design: dose 25 mg/kg, route intravenous; details: in vivo; method in brief: as §3
[22] = AUC in CD1 mouse at 100 mg/kg, po; assay type: ADME, organism-based; design: dose 100 mg/kg, route oral; details: plasma; method in brief: as §2
[23] = Cmax in CD1 mouse at 25 mg/kg, iv; assay type: ADME, organism-based; design: dose 25 mg/kg, route intravenous; details: in vivo; method in brief: as §3
[24] = Cmax in CD1 mouse at 100 mg/kg, sc; assay type: ADME, organism-based; design: dose 100 mg/kg, route subcutaneous; details: in vivo; method in brief: as §2

| IC50 [1] | percent change in ester [2] | Activity (Plasma [3]) | Activity (Plasma [5]) | SMILES | other results |
| --- | --- | --- | --- | --- | --- |
| 490 nM | – | – | – | N#Cc1ccc(Oc2ccc3c(c2)COB3O)cc1 [CRISABOROLE] | – |
| 6420 nM | – | – | – | O=C(O)c1ccc(Oc2ccc3c(c2)COB3O)cc1 | – |
| 130 nM | -10.6% | 27.6% | -58.9% | CC(C)OC(=O)c1ccc(Oc2ccc3c(c2)COB3O)cc1 | – |
| 763 nM | -8.8% | 58.8% | -94.9% | CCCOC(=O)c1ccc(Oc2ccc3c(c2)COB3O)cc1 | – |
| 287 nM | -8.9% | 29.4% | -43.6% | COC(=O)c1ccc(Oc2ccc3c(c2)COB3O)cc1 | – |
| 180 nM | – | – | – | N#Cc1ccc(Oc2ccc3c(c2)COB3O)nc1 | – |
| 219 nM | -3.2% | 53.6% | -76.2% | CCOC(=O)c1ccc(Oc2ccc3c(c2)COB3O)cc1 | – |

Further lines, the molecule ahead of its results:

| SMILES | IC50 [1] | percent change in ester [2] | Activity (Plasma [3]) | Activity (Plasma [5]) | other results |
| --- | --- | --- | --- | --- | --- |
| CCCCOC(=O)c1ccc(Oc2ccc3c(c2)COB3O)nc1 | 94.5 nM | -8.9% | 76.6% | -98% | Activity [4]: 0.4% |
| COC(=O)c1ccc(Oc2ccc3c(c2)COB3O)nc1 | 84 nM | -9.8% | 31.6% | -42.4% | Activity [4]: 0.4% |
| CCCOC(=O)c1ccc(Oc2ccc3c(c2)COB3O)nc1 | 130 nM | -13.6% | 79.8% | -92.5% | Activity [4]: 0.5% |
| COc1ccc(C2CNC(=O)C2)cc1OC1CCCC1 (stereo not drawn) [ROLIPRAM] | – | – | – | – | inhibition (INH) (Mus musculus [6]): 53%; inhibition (INH) (Mus musculus [7]): 6% |
| C[C@@H]1C[C@H]2[C@@H]3CCC4=CC(=O)C=C[C@]4(C)[C@@]3(F)[C@@H](O)C[C@]2(C)[C@@]1(O)C(=O)CO [DEXAMETHASONE] | – | – | – | – | inhibition (INH) (Mus musculus [7]): 68% |
| O=C(O)c1ccc(Oc2ccc3c(c2)COB3O)nc1 | – | – | – | – | IC50 (THP-1 [8]): > 10000 nM; IC50 (THP-1 [9]): > 10000 nM; inhibition [10]: 5%; IC50 (THP-1 [11]): > 10000 nM; IC50 (THP-1 [12]): > 10000 nM; IC50 (THP-1 [13]): > 10000 nM |
| CCOC(=O)c1ccc(Oc2ccc3c(c2)COB3O)nc1 | 47 nM | -2.4% | – | -72.5% | Cmax [14]: 4390 ng/mL; IC50 (THP-1 [8]): 200 nM; bioavailability [15]: 10.8%; IC50 (THP-1 [9]): 460 nM; Tmax [16]: 15 min; bioavailability [17]: 97.8%; F (Mus musculus [18]): 100%; Tmax [19]: 30 min; AUC [20]: 14500 ng·h/mL; inhibition (INH) (Mus musculus [7]): 59%; half-life [21]: 61.8 min; IC50 (THP-1 [11]): 200 nM; IC50 (THP-1 [12]): 100 nM; AUC [22]: 1660 ng·h/mL; Cmax [23]: 12500 ng/mL; Cmax [24]: 12700 ng/mL; IC50 (THP-1 [13]): 100 nM |
| CC(C)OC(=O)c1ccc(Oc2ccc3c(c2)COB3O)nc1 | 113 nM | 2.4% | 36.4% | -60.5% | Activity [4]: 1.4% |

From ChEMBL document CHEMBL1156280, “Design and synthesis of boron-containing PDE4 inhibitors using soft-drug strategy for potential dermatologic anti-inflammatory application” (Bioorg Med Chem Lett, 2010)
